Test results as given in ChEMBL document CHEMBL1212828, “Synthesis and biological evaluation of novel pyrazole compounds” (Bioorg Med Chem, 2010).
pIC50: −log10 of the molar value. Calls of active or inactive are those of the source. The calls are words filed in the database; no cut-off is given here.

What was measured:
Rattus norvegicus [1] = test: Antiinflammatory activity in Wistar albino rat assessed as inhibition of turpentine oil-induced granuloma at 20 mg/kg, po qd for 7 days post turpentine oil challenge measured on day 8; type: functional
Outline: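 In ether-anaesthetized male Wistar rats (five per group) a dorsal subcutaneous pouch is formed with 2 mL air, then 0.5 mL turpentine oil is injected. Oral dosing at 20 mg/kg starts 1 h before turpentine and continues 7 days. On day 8 the exudate is drawn by syringe and its volume recorded; % inhibition = (Vcontrol − Vtreated)/Vcontrol × 100.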

THP-1 [2] = test: Neuroprotective activity against LPS and IFN-gamma-stimulated neurotoxin production in human THP1 cell assessed as inhibition of THP1 cell secretion-induced toxicity to human SY-SH5Y cells after 48 hrs of LPS nd IFN-gamma challenge measured after 72 hrs by MTT assay; type: functional, cell-based
Outline: (§1)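 THP-1 cells given compound 15 min before LPS (0.5 µg/mL) plus IFN-γ (150 U/mL), then incubated 48 h. Cell-free supernatant moved onto SH-SY5Y cells plated 24 h earlier. Neuronal survival after 72 h by MTT assay or LDH release. 11 independent experiments; IC50 estimated.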

THP-1 [3] = test: Neuroprotective activity against LPS and IFN-gamma-stimulated neurotoxin production in human THP1 cell assessed as inhibition of THP1 cell secretion-induced toxicity to human SY-SH5Y cells after 48 hrs of LPS nd IFN-gamma challenge measured after 72 hrs by LDH release assay; type: functional, cell-based; outline: as §1
[4] = Acute toxicity in Wistar albino rat after 24 hrs; type: organism-based; conditions: in vivo, read-out: ALD50
Outline: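 Male Wistar albino rats (180–200 g), fasted 24 h, groups of five; compound given orally in graded doses of 0.1–3.0 g/kg. Mortality recorded at each dose after 24 h to estimate approximate acute lethal dose (ALD50).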

[5] = molecular target: T1, Prostaglandin G/H synthase 2 (Homo sapiens) (UniProt P35354); test: Inhibition of human COX2 at 100 uM
T1 sequence (whole entry): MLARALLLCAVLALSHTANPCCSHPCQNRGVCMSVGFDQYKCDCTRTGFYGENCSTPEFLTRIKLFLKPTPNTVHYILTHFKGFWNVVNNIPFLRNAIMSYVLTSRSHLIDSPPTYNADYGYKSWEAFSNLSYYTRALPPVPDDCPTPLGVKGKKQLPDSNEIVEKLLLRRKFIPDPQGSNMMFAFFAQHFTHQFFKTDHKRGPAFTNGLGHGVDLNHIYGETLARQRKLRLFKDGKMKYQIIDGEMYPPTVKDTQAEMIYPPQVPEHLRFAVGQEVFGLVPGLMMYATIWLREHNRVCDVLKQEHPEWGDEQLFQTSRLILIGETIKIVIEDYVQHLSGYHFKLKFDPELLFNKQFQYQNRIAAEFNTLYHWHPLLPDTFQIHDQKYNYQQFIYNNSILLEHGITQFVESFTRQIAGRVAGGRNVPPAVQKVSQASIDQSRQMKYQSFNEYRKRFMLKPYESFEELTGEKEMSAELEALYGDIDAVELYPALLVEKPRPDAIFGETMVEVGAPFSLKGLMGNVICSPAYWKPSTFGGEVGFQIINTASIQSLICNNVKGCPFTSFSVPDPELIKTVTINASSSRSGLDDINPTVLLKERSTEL
Outline: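 Screening kit with ovine COX-1 and human recombinant COX-2, run per manufacturer's protocol; percent inhibition of prostaglandin production measured for each isoform.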

Rattus norvegicus [6] = test: Antiinflammatory activity in Wistar albino rat assessed as inhibition of formalin-induced paw edema at 20 mg/kg, po administered 1 hr prior to formalin challenge measured after 3 hrs relative to control; type: functional
Outline: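 Male Wistar rats, 180–200 g, groups of five; single oral dose 1 h before 2% formalin (0.1 mL) into subplantar left hind paw under light ether anaesthesia. Paw volume read by water plethysmometer at baseline and 1, 2, 3, 4 h; % inhibition = control (Vt−Vo) minus treated (Vt−Vo), over control, ×100. Means ± SEM; ANOVA with Student–Newman–Keuls.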

Rattus norvegicus [7] = test: Antiinflammatory activity in Wistar albino rat sub-acute inflammatory model assessed as inhibition of formalin-induced paw edema at 20 mg/kg, po administered 1 hr prior to formalin challenge measured on day 8 relative to control; type: functional
Outline: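 Male Wistar rats, 180–200 g, five per group, dosed orally 20 mg/kg daily for 7 consecutive days. Formalin (2%, 0.1 mL) injected subplantar into left hind paw under light ether 1 h after dosing, repeated on day 3. Paw volume measured plethysmographically on days 1 and 8; inhibition expressed relative to untreated controls.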

THP-1 [8] = test: Neuroprotective activity against LPS and IFN-gamma-stimulated neurotoxin production in human THP1 cells assessed as inhibition of THP1 cell secretion-induced toxicity to human sSH-SY5Y cells after 72 hrs by LDH release assay; type: functional, cell-based
Outline: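 THP-1 cells pretreated 15 min with compound, then stimulated with LPS (0.5 µg/mL) plus IFN-γ (150 U/mL) for 24 h. Cell-free supernatant transferred to SH-SY5Y cells plated 24 h earlier (2 × 10^5 cells/mL). After 72 h, SH-SY5Y viability read by MTT (0.5 mg/mL, 1 h, 37 °C, OD570) or by LDH release (OD490, relative to Triton X-100 lysis). IC50 estimated.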

SH-SY5Y (Homo sapiens) = test: Neuroprotective activity against LPS and IFN-gamma-induced human THP1 cell supernatant-induced death of human SH-SY5Y cells after 72 hrs by MTT assay; conditions: THP-1
THP-1 [9] = test: Antiinflammatory activity in human THP1 cells assessed as reduction in LPS and IFN-gamma-induced level at 500 uM after 24 hrs
SH-SY5Y [10] = test: Cytotoxicity against human SH-SY5Y cells assessed as reduction in cell viability at 100 uM after 72 hrs by MTT assay; type: functional
Outline: (§2)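 SH-SY5Y neuroblastoma cells exposed directly to compound at 5–500 µM; viability determined 72 h later by MTT (0.5 mg/mL final, 1 h at 37 °C, SDS/DMF solubilization overnight, 570 nm), relative to cells in fresh medium only.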

SH-SY5Y [11] = test: Neuroprotective activity against H2O2-induced oxidative stress in human SH-SY5Y cells; type: functional, cell-based
Outline: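 SH-SY5Y cells seeded at 2 × 10^5/mL in DMEM-F12 with 5% FBS; after 24 h medium replaced by supernatant of THP-1 cells stimulated 24 h with LPS + IFN-γ, or by medium containing 250 µM H2O2, with compound added at transfer. Cell death measured by LDH assay 72 h later; five independent experiments; randomized block ANOVA.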

SH-SY5Y [12] = test: Cytotoxicity against human SH-SY5Y cells assessed as reduction in cell viability at 500 uM after 72 hrs by MTT assay; type: functional; outline: as §2
THP-1 [13] = test: Neuroprotective activity against LPS and IFN-gamma-stimulated neurotoxin production in human THP1 cells assessed as increase in THP1 cell secretion-induced LDH release to human SY-SH5Y cells at 10 to 100 uM after 72 hrs; type: functional, cell-based
Outline: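 THP-1 cells treated with 10–100 µM compound 15 min before LPS/IFN-γ stimulation for 24 h. Supernatants transferred to SH-SY5Y cells. After 72 h, LDH released into the neuronal medium measured colorimetrically and expressed as a fraction of Triton X-100-lysed wells.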

| SMILES | inhibition in vivo at 20 mg/kg (Rattus norvegicus [1]) | pIC50 (THP-1 [2]) | pIC50 (THP-1 [3]) | LD50 at 24 h [4] | inhibition [5] | inhibition in vivo at 20 mg/kg (Rattus norvegicus [6]) | inhibition in vivo at 20 mg/kg (Rattus norvegicus [7]) | Activity (THP-1 [8]) | Activity (SH-SY5Y (Homo sapiens)) | Activity (THP-1 [9]) | Activity (SH-SY5Y [10]) | Activity (SH-SY5Y [11]) | Activity (SH-SY5Y [12]) | Activity (THP-1 [13]) |
| --- | --- | --- | --- | --- | --- | --- | --- | --- | --- | --- | --- | --- | --- | --- |
| CC(NC(=O)C(=O)Nc1c(C#N)cnn1-c1ccccc1)c1ccccc1 (centres undefined) | 51% | 4.85 | 4.40 | > 300 mg/kg | 33.8% | 46% | 38% | – | – | – | – | – | – | – |
| N#Cc1cnn(-c2ccccc2)c1NC(=O)C(=O)Nc1c(C#N)cnn1-c1ccccc1 | 48% | – | – | > 300 mg/kg | 14% | 50% | 44% | Active | Active | Active | 23% | inactive | 86% | Active |
